The target in assay [1] is T1, Integrin alpha-V/beta-3 (Homo sapiens, UniProt P05106+P06756). Kind of assay: Antagonist activity at alphaVbeta3 in human SK-MEL-24 cells assessed as reduction in cell adhesion to fibronectin pre-incubated for 30 mins before fibronectin and further incubated for 1 hr by nitrophenyl-N-acetyl-beta-D-glucosaminide substrate based chromogenic assay. The method, boiled down:
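Compound or methanol vehicle pre-incubated with cells for 30 min at room temperature. Cells then plated on wells coated overnight at 4 °C with fibronectin 10 µg/mL (SK-MEL-24, K562, HT-29) or fibrinogen 10 µg/mL (MCF7, HEL). Seeding was 50,000 cells/well, or 100000 for HEL. Adhesion ran 1 h at room temperature. Wells washed with 1% BSA/PBS. Quadruplicate, at least three repeats.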
Target sequence in this assay (P05106 27-788 limits assumed): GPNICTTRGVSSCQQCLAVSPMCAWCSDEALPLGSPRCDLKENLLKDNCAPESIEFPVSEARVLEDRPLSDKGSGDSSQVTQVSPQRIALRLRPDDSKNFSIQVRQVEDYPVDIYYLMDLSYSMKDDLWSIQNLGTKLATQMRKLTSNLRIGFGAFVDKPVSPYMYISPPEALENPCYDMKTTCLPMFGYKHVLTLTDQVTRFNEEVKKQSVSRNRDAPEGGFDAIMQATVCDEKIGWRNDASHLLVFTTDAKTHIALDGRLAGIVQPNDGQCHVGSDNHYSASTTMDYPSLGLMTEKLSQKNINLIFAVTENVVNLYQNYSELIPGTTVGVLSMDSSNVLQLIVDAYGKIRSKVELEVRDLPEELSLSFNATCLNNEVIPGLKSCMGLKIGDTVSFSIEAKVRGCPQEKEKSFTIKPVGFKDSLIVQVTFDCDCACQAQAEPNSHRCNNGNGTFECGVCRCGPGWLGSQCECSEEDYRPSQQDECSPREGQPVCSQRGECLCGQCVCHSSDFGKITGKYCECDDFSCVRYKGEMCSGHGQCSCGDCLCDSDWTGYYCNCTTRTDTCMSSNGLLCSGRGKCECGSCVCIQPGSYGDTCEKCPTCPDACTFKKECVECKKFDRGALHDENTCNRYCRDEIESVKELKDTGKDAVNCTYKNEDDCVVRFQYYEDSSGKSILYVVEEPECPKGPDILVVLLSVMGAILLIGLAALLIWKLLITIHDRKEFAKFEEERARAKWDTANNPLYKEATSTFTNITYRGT
Target sequence in this assay (P06756 31-889 limits assumed): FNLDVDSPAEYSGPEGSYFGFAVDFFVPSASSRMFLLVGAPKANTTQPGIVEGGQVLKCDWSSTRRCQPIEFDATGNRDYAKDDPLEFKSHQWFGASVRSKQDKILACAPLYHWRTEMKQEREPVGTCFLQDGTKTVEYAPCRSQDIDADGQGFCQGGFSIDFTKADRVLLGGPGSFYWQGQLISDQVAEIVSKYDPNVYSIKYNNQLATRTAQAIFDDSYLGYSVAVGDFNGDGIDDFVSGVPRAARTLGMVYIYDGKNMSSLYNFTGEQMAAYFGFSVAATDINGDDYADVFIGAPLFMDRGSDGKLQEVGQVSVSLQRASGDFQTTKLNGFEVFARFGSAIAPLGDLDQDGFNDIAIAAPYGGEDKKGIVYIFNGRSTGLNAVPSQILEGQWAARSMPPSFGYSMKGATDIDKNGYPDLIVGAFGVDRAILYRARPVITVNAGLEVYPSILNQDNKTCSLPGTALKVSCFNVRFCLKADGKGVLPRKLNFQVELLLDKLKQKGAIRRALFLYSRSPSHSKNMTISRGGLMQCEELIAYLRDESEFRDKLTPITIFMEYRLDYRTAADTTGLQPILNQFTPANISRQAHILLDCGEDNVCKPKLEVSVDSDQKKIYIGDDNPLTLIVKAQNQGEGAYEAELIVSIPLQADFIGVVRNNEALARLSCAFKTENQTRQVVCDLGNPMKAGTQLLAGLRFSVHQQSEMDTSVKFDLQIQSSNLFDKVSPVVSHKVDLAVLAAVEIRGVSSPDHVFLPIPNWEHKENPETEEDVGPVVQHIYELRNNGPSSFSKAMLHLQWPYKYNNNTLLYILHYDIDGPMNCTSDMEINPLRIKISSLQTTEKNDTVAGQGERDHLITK
Target sequence in this assay (P06756 891-1048 limits assumed): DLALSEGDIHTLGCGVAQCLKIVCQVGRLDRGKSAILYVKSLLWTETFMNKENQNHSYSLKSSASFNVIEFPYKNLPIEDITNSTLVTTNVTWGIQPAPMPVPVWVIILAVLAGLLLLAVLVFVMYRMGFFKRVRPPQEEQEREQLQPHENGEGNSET

Assay [2] has as its target T2, Integrin alpha-4/beta-1 (Homo sapiens, UniProt P05556+P13612). Kind of assay: Inhibition of fibronectin binding to […] isolated from human Jurkat E6.1 cells incubated for 1 hr by scintillation-proximity assay based competitive solid-phase binding assay. In kind it is tissue-based.
In assay [3] the target is T1, Integrin alpha-V/beta-3. Put plainly: Agonist activity at human alphaVbeta3 expressed in HEK293 cells assessed as reduction in fibronectin-induced ERK1/2 phosphorylation at 1 to 100 nM by Western blot analysis. In kind it is cell-based. The conditions noted are these: filed as agonist, dose 1-100 nM. A general note: In western blotting, separated proteins are transferred to a membrane and probed.

Assay [4] deals with T3, Integrin alpha-5/beta-1 (Homo sapiens, UniProt P05556+P08648). Put plainly: Agonist activity at alpha5beta1 in human K562 cells assessed as increase in cell adhesion to fibronectin at 10 ug/ml pre-incubated for 30 mins and further incubated for 1 hr in presence of integrin antagonist c(-RGDfV) by nitrophenyl-N-acetyl-beta-D-glucosaminide substrate based chromogenic assay. Particulars: dose 10.0 µg/ml, time 90.0 min. The method, boiled down:
(§1)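 Agonist-coated wells (10 µg/mL in methanol). Cells pre-treated 10 min before plating with neutralizing anti-α5, anti-αv or anti-α4 antibody (10 µg/mL), or pre-incubated with c(-RGDfV) (1 µM). K562 plated at 50,000/well and Jurkat E6.1 at 500,000/well. Adhesion quantified as in the standard assay.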

The next assay deals with Integrin alpha-V/beta-6 (Homo sapiens, UniProt P06756+P18564). Kind of assay: Inhibition of fibronectin binding to alphaVbeta6 isolated form human HT-29 cells incubated for 1 hr by […] competitive solid-phase binding assay. In kind it is tissue-based.
Chain of Integrin alpha-V/beta-6 (P06756 31-889 limits assumed): as the sequence (P06756 31-889 limits assumed) above
Chain of Integrin alpha-V/beta-6 (P06756 891-1048 limits assumed): as the sequence (P06756 891-1048 limits assumed) above
Chain of Integrin alpha-V/beta-6 (P18564 22-788 limits assumed): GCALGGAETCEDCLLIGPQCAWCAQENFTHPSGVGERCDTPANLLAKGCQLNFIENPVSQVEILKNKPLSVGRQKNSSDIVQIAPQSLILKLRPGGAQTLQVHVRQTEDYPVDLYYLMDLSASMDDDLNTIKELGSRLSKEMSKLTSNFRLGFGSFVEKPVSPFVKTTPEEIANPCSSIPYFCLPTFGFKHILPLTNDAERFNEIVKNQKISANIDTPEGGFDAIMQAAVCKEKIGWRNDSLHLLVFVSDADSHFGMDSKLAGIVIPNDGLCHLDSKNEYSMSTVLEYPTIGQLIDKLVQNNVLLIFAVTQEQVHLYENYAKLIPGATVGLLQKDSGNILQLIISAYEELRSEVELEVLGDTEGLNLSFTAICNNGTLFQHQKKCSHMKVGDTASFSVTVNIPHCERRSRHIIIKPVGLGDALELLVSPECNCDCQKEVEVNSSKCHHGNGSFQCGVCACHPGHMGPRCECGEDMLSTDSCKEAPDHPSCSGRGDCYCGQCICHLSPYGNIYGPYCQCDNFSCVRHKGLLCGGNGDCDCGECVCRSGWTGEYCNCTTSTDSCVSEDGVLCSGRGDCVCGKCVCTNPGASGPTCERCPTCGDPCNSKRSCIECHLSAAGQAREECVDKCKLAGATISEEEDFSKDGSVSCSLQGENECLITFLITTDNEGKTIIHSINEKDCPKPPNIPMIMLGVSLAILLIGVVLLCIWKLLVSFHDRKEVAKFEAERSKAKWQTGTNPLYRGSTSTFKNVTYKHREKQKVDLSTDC
The target in assay [5] is Integrin alpha-L/beta-2 (LFA-1) (Homo sapiens) (UniProt P20701+P05107). Kind of assay: Antagonist activity at alphaLbeta2 in human Jurkat E6.1 cells assessed as reduction in ICAM-1-induced ERK1/2 phosphorylation by Western blot analysis. In kind it is cell-based. The conditions noted are these: filed as antagonist.
Assay [6] concerns the target Integrin alpha-L/beta-2 (Homo sapiens). Kind of assay: Binding affinity to human alphaLbeta2 incubated for 1 hr by scintillation-proximity assay based competitive solid-phase binding assay.
The target of assay [7] is T3, Integrin alpha-5/beta-1. Put plainly: Agonist activity at alpha5beta1 in human K562 cells assessed as increase in cell adhesion to fibronectin at 10 ug/ml […] and further incubated for 1 hr in presence of neutralizing antibody against the alpha5 integrin subunit by nitrophenyl-N-acetyl-beta-D-glucosaminide substrate based chromogenic assay. The conditions noted are these: dose 10.0 µg/ml, time 90.0 min.

Assay [8] has as its target Integrin alpha-IIb/beta-3 (Homo sapiens, UniProt P05106+P08514). Put plainly: Inhibition of fibrinogen binding to alpha2bbeta3 isolated from human HEL cells incubated for 1 hr by […] competitive solid-phase binding assay.
In assay [9] the target is T1, Integrin alpha-V/beta-3. Kind of assay: Agonist activity at alphaVbeta3 in human SK-MEL-24 cells assessed as increase in cell adhesion to fibronectin pre-incubated for 30 mins before fibronectin and further incubated for 1 hr by nitrophenyl-N-acetyl-beta-D-glucosaminide substrate based chromogenic assay. An outline of the steps: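 Compound or methanol vehicle pre-incubated with cells for 30 min at room temperature. Cells then plated on wells coated overnight at 4 °C with fibronectin 10 µg/mL (SK-MEL-24, K562, HT-29) or fibrinogen 10 µg/mL (MCF7, HEL). Seeding was 50,000 cells/well, or 100000 for HEL. Adhesion ran 1 h at room temperature. Wells washed with 1% BSA/PBS. Adherent cells read by hexosaminidase substrate, absorbance 405 nm. Quadruplicate, at least three repeats.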
Target sequence in this assay (P05106 27-788 limits assumed): as the sequence (P05106 27-788 limits assumed) above
Target sequence in this assay (P06756 31-889 limits assumed): as the sequence (P06756 31-889 limits assumed) above
Target sequence in this assay (P06756 891-1048 limits assumed): as the sequence (P06756 891-1048 limits assumed) above

The target in assay [10] is T2, Integrin alpha-4/beta-1. Kind of assay: Agonist activity at alpha4beta1 in human Jurkat E6.1 cells assessed as increase in cell adhesion to VCAM1 at 10 ug/ml pre-incubated for 30 mins and further incubated for 30 mins in presence of neutralizing antibody against the alpha4 integrin subunit by nitrophenyl-N-acetyl-beta-D-glucosaminide substrate based chromogenic assay. Particulars: dose 10.0 µg/ml, time 60.0 min. An outline of the steps: as §1

Assay [11] has as its target T2, Integrin alpha-4/beta-1. Kind of assay: Agonist activity at alpha4beta1 in human Jurkat E6.1 cells assessed as increase in cell adhesion to VCAM1 pre-incubated for 30 mins before VCAM1 and further incubated for 30 mins by […]. In kind it is cell-based. An outline of the steps:
(§2)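 Jurkat E6.1 cells labelled with CellTracker green CMFDA (12.5 µM, 30 min, 37 °C), washed, then pre-incubated 30 min at 37 °C with compound or methanol. Plated at 500,000/well on VCAM-1 (α4β1) or ICAM-1 (αLβ2) coated wells (5 µg/mL) for 30 min at 37 °C. Cells lysed in 0.5% Triton X-100; fluorescence read Ex485/Em535. Quadruplicate, at least three repeats.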

Assay [12] deals with Integrin alpha-L/beta-2 (LFA-1) (Homo sapiens, UniProt P05107+P20701). Kind of assay: Agonist activity at alphaLbeta2 in human Jurkat E6.1 cells assessed as increase in cell adhesion to ICAM1 pre-incubated for 30 mins before ICAM1 and further incubated for 30 mins by […]. In kind it is cell-based. An outline of the steps:
as §2

IC50, Activity and EC50 data for three compounds are collected here from ChEMBL document CHEMBL4680084, “New β-Lactam Derivatives Modulate Cell Adhesion and Signaling Mediated by RGD-Binding and Leukocyte Integrins” (J Med Chem, 2016).

Calls of active or inactive are those of the source. The calls are words filed in the database; no cut-off is given here. A value given as a limit tells only on which side of the number the result lay.

T2 sequence (P05556 whole entry): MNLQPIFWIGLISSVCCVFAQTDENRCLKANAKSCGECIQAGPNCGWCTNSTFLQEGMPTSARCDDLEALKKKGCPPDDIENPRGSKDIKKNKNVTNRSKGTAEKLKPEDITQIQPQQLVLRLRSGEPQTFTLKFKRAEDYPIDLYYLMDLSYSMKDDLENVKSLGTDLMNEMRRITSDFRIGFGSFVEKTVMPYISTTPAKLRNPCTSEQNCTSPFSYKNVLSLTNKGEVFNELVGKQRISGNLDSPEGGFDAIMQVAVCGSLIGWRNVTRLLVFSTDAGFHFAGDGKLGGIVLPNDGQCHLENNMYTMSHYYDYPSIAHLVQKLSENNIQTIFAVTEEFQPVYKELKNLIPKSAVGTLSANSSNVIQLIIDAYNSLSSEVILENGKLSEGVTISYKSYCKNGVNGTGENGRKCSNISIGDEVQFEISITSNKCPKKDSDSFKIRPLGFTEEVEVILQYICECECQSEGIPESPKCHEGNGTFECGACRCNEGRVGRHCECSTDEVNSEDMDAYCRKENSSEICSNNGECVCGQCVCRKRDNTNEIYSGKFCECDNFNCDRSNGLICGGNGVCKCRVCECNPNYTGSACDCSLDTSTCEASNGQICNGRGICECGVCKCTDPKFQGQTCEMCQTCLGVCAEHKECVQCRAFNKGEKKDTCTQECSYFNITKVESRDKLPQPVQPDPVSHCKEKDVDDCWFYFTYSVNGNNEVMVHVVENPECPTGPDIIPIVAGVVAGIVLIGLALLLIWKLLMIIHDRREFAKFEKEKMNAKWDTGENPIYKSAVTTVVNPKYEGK
T2 sequence (P13612 whole entry): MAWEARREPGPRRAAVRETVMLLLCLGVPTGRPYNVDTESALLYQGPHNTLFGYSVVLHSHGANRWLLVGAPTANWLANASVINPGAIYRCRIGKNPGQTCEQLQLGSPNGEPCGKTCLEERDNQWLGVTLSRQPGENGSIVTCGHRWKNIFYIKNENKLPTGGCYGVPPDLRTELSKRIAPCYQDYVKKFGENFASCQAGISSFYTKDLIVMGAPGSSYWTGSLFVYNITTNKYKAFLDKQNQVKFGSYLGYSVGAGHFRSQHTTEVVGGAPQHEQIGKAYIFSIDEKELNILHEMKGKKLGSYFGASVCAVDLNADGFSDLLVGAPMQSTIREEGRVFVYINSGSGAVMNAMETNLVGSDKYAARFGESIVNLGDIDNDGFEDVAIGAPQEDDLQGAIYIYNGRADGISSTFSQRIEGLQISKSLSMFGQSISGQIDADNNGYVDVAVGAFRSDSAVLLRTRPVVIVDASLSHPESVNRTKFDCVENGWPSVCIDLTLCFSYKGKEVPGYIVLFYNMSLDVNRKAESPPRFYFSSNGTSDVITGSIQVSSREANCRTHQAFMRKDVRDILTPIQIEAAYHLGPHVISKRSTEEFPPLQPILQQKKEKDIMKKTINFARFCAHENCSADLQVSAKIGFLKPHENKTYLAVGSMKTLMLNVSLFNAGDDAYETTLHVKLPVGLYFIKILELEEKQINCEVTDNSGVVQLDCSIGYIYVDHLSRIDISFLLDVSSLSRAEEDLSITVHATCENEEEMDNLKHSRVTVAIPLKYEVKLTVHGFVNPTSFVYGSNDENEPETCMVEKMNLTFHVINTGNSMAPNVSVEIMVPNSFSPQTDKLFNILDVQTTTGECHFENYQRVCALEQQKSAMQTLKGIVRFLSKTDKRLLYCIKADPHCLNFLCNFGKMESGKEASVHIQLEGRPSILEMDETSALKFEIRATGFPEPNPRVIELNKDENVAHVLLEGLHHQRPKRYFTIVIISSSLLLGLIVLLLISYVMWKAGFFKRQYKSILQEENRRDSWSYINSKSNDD

Take `Nc1ccc(CNC(=O)N2C(=O)CC2CC(=O)O)cc1.O=C(O)C(F)(F)F` (stereo not given): the IC50 on Integrin alpha-V/beta-3 [1] is 71.7 nM; on Integrin alpha-4/beta-1 [2], 498 nM; on Integrin alpha-V/beta-6, greater than 1000 nM; in assay [6], 6.7 nM; in assay [8], greater than 1000 nM. For the same compound, the outcome on Integrin alpha-V/beta-3 [3] was Active. The outcome at Integrin alpha-5/beta-1 [4] and on Integrin alpha-5/beta-1 [7] was inactive. For the same compound, in [5], the Activity result was “Dose-dependent effect”.
For the compound `Cc1ccccc1NC(=O)N1C(=O)CC1CC(=O)NCC(=O)O` (stereo not given), the 50% inhibitory concentration (IC50) is greater than 5000 nM at Integrin alpha-V/beta-3 [1], greater than 1000 nM at Integrin alpha-4/beta-1 [2] and greater than 1000 nM on Integrin alpha-V/beta-6. The half-maximal effective concentration (EC50) (on Integrin alpha-V/beta-3 [9]; on Integrin alpha-4/beta-1 [11]; in [12]) was greater than 5000 nM throughout. At Integrin alpha-5/beta-1 [4] (filed as agonist), the result was Active. Also, the outcome at Integrin alpha-4/beta-1 [10] was inactive.
Consider `NCc1ccc(NC(=O)N2C(=O)CC2CC(=O)NCCC(=O)O)cc1.O=C(O)C(F)(F)F` (stereo not given), for which the figures for the concentration for half-maximal inhibition (IC50) (at Integrin alpha-V/beta-3 [1]; on Integrin alpha-V/beta-6; in assay [8]) were greater than 5000 nM, greater than 1000 nM and greater than 1000 nM, respectively. Moreover, the EC50 (on Integrin alpha-V/beta-3 [9]; at Integrin alpha-4/beta-1 [11]; in assay [12]) was greater than 5000 nM each time. Moreover, at Integrin alpha-5/beta-1 [4] (filed as agonist), the outcome was Active. For the same compound, the result on Integrin alpha-4/beta-1 [10] was inactive.

A word on the IC50: it is the point on the concentration scale where inhibition reaches its midpoint. As usually defined, the EC50 is the concentration needed to bring the measured effect to its halfway point.
